# UPR XBP1 act: activators of adaptive XBP1 UPR arm, primary screen, cell-based, CHO-XBP1 luciferase reporter, luminescence, uHTS. IRE1-XBP1 UPR activation; percent of tunicamycin response, DMSO as zero. activation, % at 20 µM. AID 463104, 2010. actives 0.33% (n = 330,000);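 active = versus positive control, 20 µM dose yields 30% or more activation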;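 note: 100% = tunicamycin at 10 µg/mL and 0% = DMSO only wells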
#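 Material: CHO cell line with stable XBP1 luciferase reporter; buffer or medium: F12 medium containing 10% fetal bovine serum; compound: single point, 20 µM final compound, 1% DMSO; incubation: 6 h treatment, 37 °C; measured by: glow luminescence from Steady-Glo reagent; evaluation: activation, % of tunicamycin; control set: tunicamycin high, DMSO low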
# ABHD5-PLIN5 inh: ABHD5-PLIN5 interaction inhibitors, primary screen, cell lysate, split luciferase complementation, luminescence | Split G. princeps luciferase complementation, 4 h | inhibition, % at 4 µM | Perilipin-5 (Homo sapiens) + 1-acylglycerol-3-phosphate O-acyltransferase ABHD5 (Homo … | actives 0.78% (n = 360,000);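 active = inhibition above the mean inhibition across every tested compound plus 3 SD, cut at about 22% in these data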;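 note: 0% = DMSO only wells and the 100% control is not disclosed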
# Target sequence (Q00G26 whole entry, looked up): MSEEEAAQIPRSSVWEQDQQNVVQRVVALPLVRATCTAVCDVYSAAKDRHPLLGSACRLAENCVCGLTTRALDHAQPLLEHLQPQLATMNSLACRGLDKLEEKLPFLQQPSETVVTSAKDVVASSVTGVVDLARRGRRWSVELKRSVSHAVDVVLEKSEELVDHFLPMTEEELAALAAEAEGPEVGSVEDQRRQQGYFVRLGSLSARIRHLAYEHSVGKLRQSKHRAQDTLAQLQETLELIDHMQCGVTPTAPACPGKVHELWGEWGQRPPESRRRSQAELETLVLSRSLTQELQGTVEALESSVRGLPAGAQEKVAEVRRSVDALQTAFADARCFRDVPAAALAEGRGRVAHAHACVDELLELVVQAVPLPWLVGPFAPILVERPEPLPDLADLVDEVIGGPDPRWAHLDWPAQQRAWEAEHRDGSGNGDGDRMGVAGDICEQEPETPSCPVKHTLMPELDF
# Target sequence (Q8WTS1 whole entry, looked up): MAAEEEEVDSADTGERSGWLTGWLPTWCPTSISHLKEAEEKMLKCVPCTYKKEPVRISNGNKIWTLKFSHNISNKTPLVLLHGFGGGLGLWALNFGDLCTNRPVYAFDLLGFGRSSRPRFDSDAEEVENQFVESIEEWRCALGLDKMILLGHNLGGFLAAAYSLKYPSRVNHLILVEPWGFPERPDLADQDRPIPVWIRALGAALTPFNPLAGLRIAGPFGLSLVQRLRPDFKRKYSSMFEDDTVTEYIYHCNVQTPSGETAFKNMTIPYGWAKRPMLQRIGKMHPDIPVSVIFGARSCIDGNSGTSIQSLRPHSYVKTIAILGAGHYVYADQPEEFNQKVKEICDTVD
# UPR CHOP act: activators of apoptotic CHOP UPR arm, primary screen, cell-based, CHO-CHOP luciferase reporter, luminescence, uHTS. UPR activation; percent of tunicamycin response over DMSO baseline. activation, % at 10 µM. AID 449763, 2010. actives 0.34% (n = 330,000);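 active = at 10 µM dose, activation of 40% or more, normalized to positive control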;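 note: 100% = tunicamycin at 10 µg/mL and 0% = DMSO alone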
#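 Assay system: CHO cells with stable CHOP pathway luciferase reporter; Buffer or medium: F12 plus 10% serum; Times: 16-18 h cell attachment, then 6 h compound exposure, 37 °C; Signal: luciferase luminescence; Read-out basis: percent activation relative to tunicamycin control; Control set: tunicamycin high control, DMSO low control.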
# Exocytosis inh: LAMP-1 surface exposure blockers, TALL-104 cells – cell-based, flow cytometry, MLPCN library, primary screen; TALL-104 LAMP-1 surface exposure; cells stimulated with thapsigargin and PMA; inhibition, % at 10 µM; actives 0.66% (n = 360,000); AID 651702, 2012;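 active = inhibition above about 55%, limit read from the data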
# Mdm2-MdmX inh: inhibitors of human Mdm2-MdmX association, primary screen, cell-based, luminescence, split luciferase, SaOS-2, uHTS | SaOS-2 split-luciferase Mdm2/MdmX complementation | actives 3% (n = 330,000) | inhibition, % at 8 µM | Protein Mdm4 (Homo sapiens) + E3 ubiquitin-protein ligase Mdm2 (Homo sapiens), …;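 active = inhibition of at least 50% at 8 µM in the primary screen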
# UPR XBP1 confirm: IRE1-XBP1 UPR arm activators, confirmation, cell-based, CHO-XBP1 luciferase reporter, luminescence, single concentration | AID 485299, 2010 | activation, % at 20 µM | actives 63% (n = 1,000) | shares compounds with UPR XBP1 act;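 active = reporter signal at least 30% of the positive control's activation in two or more of four replicate wells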;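 note: plate controls were DMSO negative control for no effect and tunicamycin 10 µg/mL positive control for full effect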
# Mdm2 MdmX conf: Mdm2-MdmX complex disruptors, retested hits, confirmation, luminescence, single concentration | shares compounds with Mdm2-MdmX inh | Mdm2-MdmX binding, luminescent assay | inhibition, % at 8 µM | actives 55% (n = 10,000) | AID 489028, 2010; in the data active = inhibition above about 40%
# FLuc counter: full-length luciferase signal inhibition, confirmation, counter-screen for Mdm2/MdmX interaction inhibitor project, cell-based, single concentration, SaOS-2 | shares compounds with Mdm2-MdmX inh | SaOS-2 full-length luciferase counterscreen, luminescence | inhibition, % at 8 µM | actives 77% (n = 6,200) | AID 504607, 2011;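 active = mean inhibition at 8 µM reaching about 37%, which flags the compound as non-specific, limit read from the data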;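 note: p53-null SaOS-2 cells with luciferase driven by a doxycycline-inducible promoter; compound on cells about two nights before reading with doxycycline added after day one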
# Starred values were filed as active, the others as inactive; . = no result given. Sampled rows, rich in hits. Any-hit rate of the full collection: about 4%.
SMILES,UPR XBP1 act,ABHD5-PLIN5 inh,UPR CHOP act,Exocytosis inh,Mdm2-MdmX inh,UPR XBP1 confirm,Mdm2 MdmX conf,FLuc counter
O=c1[nH]c(=O)n(Cc2ccco2)c2c1C(C(F)(F)F)(C(F)(F)F)N=C(CCC1CCCCC1)N2,42.8*,-1.4,10.2,2.7,62.0*,5.5,88.2*,39.5*
COc1cc(OC)cc(C(=O)Nc2ccccc2-c2nnn(CC(=O)Nc3cc(C)on3)n2)c1,327.4*,-5.2,1.6,0.4,71.5*,0.9,24.4,.
COc1cccc(NC(=O)CSc2nc3c([nH]c4ccccc43)c(=O)n2C)c1,34.8*,1.4,-1.6,-0.2,54.8*,16.8,10.2,.
COc1ccc(C(CCNCc2ccc(F)cc2)c2ccc(F)cc2)cc1 (centres undefined),48.0*,8.0,3.6,10.8,76.3*,64.7*,33.9,90.0*
Cc1c(CCOC(=O)CC23CC4CC(CC(C4)C2)C3)sc[n+]1CC(=O)c1ccc(Br)cc1,34.4*,8.8,3.3,14.2,51.1*,0.6,-2.0,.
CCn1nc(C(=O)OCC(=O)NC(C)C)c2ccccc2c1=O,-3.6,-2.5,-0.5,0.4,12.9,.,.,.
CN(C)CCCN(C(=O)COc1ccccc1)c1nc2c(F)cccc2s1,-4.3,7.5,-0.3,8.9,15.6,.,.,.
CN(C)/C=N/C1=C(C#N)C(c2ccc(Br)cc2)c2ccc3ccccc3c2O1 (centres undefined),1.8,0.1,2.3,-21.9,35.6,.,.,.
CC1(C)Cc2c(c(N3CCOCC3)nc3snc(NC(=O)c4ccccc4)c23)CO1,-2.3,-1.8,-3.2,2.8,3.4,.,.,.
C/C(=N/NC(=O)c1ccc(C)s1)c1cccc(NC(=O)COc2ccc(Cl)cc2C)c1,56.1*,2.7,14.2,3.0,88.8*,55.6*,-0.3,.
CC(C)(C)Cc1nnc(NC(=O)CCC2CCCCC2)s1,1.3,3.5,1.9,-2.9,19.5,.,.,.
CC(C)Cn1c2c(c(=O)[nH]c1=O)C(C(F)(F)F)(C(F)(F)F)N=C(CCC1CCCCC1)N2,32.6*,-0.3,12.2,17.7,51.9*,37.8*,71.2*,52.4*
CCc1cccc2c(C(=O)COC(=O)c3ccc(O)cc3)c[nH]c12,0.0,2.5,4.7,0.5,10.1,.,.,.
C[C@@H]1CN([C@H](C)CO)C(=O)Cc2cc(NS(=O)(=O)c3ccc(Cl)cc3)ccc2O[C@H]1CN(C)Cc1ccc(C(F)(F)F)cc1,47.5*,-18.1,28.2,8.5,89.6*,22.4,62.2*,55.0*
Cc1ccc(CN2CCC(NC(=O)c3ccccc3)CC2)cc1,3.7,-1.9,-0.2,-6.2,-29.7,.,.,.
C#CCOCCOCCOCCNc1nc(N2CCN(C(=O)CCCCCCCCCCNC(=O)[C@H](CCCCN)n3cc(C[C@@H](C)CC)nn3)CC2)nc(N2CCN(C(=O)CCCCCCCCCCNC(=O)[C@@H]([C@H](C)O)n3cc(C)nn3)CC2)n1,40.4*,53.3*,28.8,97.3*,97.1*,1.1,97.1*,7.3
CCCC(C)C(=O)Nc1ccc2c(c1)OCCO2 (centres undefined),-5.3,2.6,1.5,-1.4,25.1,.,.,.
CC(=O)NNC(=O)c1sc(=S)n2c1[nH]c(=O)c1sccc12,-1.5,6.6,2.2,-0.6,20.8,.,.,.
O=C(CSc1nc2ccc(Nc3nc(N4CCOCC4)nc(N4CCOCC4)n3)cc2s1)N1CCOCC1,3.8,-4.2,1.0,10.1,33.0,.,.,.
CC(=O)NC(c1ccco1)c1ccc2cccnc2c1O (centres undefined),32.0*,-0.7,-2.5,15.9,71.7*,-0.7,54.5*,27.7
COc1cc2c(c(OC)c1OC)-c1ccc(NCc3ccccc3)c(=O)cc1C(NC(C)=O)CC2 (centres undefined),.,-0.1,.,10.7,.,.,.,.
S=C(c1c[nH]c2ccccc12)N1CCCC1,1.4,0.1,0.7,-1.3,25.6,.,.,.
COc1ccc(C(CCNC(C)c2ccccc2)c2ccc(F)cc2)cc1 (centres undefined),45.5*,13.1,1.7,7.2,72.6*,63.2*,31.8,.
O=[N+]([O-])c1ccc(O)c(Nc2ncnc3ccc(Br)cc23)c1,-2.9,-0.6,0.3,10.3,34.7,.,.,.
COc1ccc(C(=O)N/N=C/c2ccccc2OC(=O)c2ccccc2)cc1,51.2*,-2.3,1.7,11.3,53.1*,29.8,41.0*,111.5*
SMILES,UPR XBP1 act,ABHD5-PLIN5 inh,UPR CHOP act,Exocytosis inh,Mdm2-MdmX inh,UPR XBP1 confirm,Mdm2 MdmX conf,FLuc counter
O=C(Nc1ccc(C(=O)N2CCCCC2)cc1)c1ccccc1Cl,-5.0,4.1,1.8,-1.5,8.3,.,.,.
O=C(CCN1C(=O)/C(=C/c2cccs2)SC1=S)Nc1ccccn1,-3.5,-2.9,-0.5,19.1,6.6,.,.,.
COc1cc(/C=C/C(=O)Nc2ccc(OC)c(S(=O)(=O)N3CCOCC3)c2)ccc1OC(F)F,-1.8,-5.7,1.0,0.4,33.4,.,.,.
COc1ccc(OC)c(NC(=O)c2oc3ccccc3c2NC(=O)C2CC2)c1,60.5*,4.0,1.3,-0.8,57.9*,40.0*,17.6,.
COc1ccc(OC)c(-c2nnc3n2N=C(c2ccc(OC)c(OCC4CC4)c2)CS3)c1,32.1*,23.1*,1.4,-9.3,80.5*,34.7*,68.5*,67.6*
Nc1ccc(S(=O)(=O)Nc2nccc(/C=C/c3ccc(Cl)cc3)n2)cc1,20.0,7.8,2.0,-2.4,21.2,.,.,.
CCOC(=O)C1=C(O)/C(=C/c2cn(CC(=O)NCC3CCCO3)c3ccccc23)SC1=Nc1ccc(C)cc1 (centres undefined),65.9*,-4.7,23.0,-1.3,99.0*,30.9*,92.2*,46.6*
CCn1c2ccccc2c2cc(Nc3cc(C)nc4ncnn34)ccc21,35.9*,8.3,-0.6,18.2,82.5*,23.2,71.9*,109.1*
O=[N+]([O-])c1ccc(/C=C/c2ccc3cccc(O)c3n2)cc1,-3.1,0.1,7.5,15.1,-109.3,.,.,.

# Screening data: PubChem, several laboratories
